Laboratory results reported in ChEMBL document CHEMBL1122485, “Antibacterially active substituted anilides of carboxylic and sulfonic acids” (1983).
In brackets after ≈: the same amount, converted by molar mass.

How the values were obtained:
[1] = test system: Staphylococcus aureus; test: Minimum inhibitory concentration against staphylococcus aureus ATCC 6538; assay type: functional
In short: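 Agar dilution: 1% stocks in 95% ethanol or water, serially diluted into nutrient agar (pH 6.8) to 1000, 100, 10 and 1 ppm. Plates were dried 30 min at 37 °C and spotted with ten drops of 24-h nutrient broth culture. Incubation was 48 h at 37 °C, in duplicate, with hexachlorophene as standard. MIC was the lowest level with no growth of any inoculum on either dish.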

[2] = test system: Staphylococcus aureus; test: Bacteriostatic activity against Staphylococcus aureus ATCC 6538 at 10 ppm concentration; + =Positive; assay type: functional, organism-based
In short: (§1)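 S. aureus was inoculated at 10⁷/mL into 10 mL nutrient broth with 10 ppm compound. Those tubes were centrifuged (10000g, 10 min), resuspended in sterile diluent and streaked onto nutrient agar. Colonies after 48 h at 30 °C meant bacteriostatic; none meant bactericidal.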

[3] = test system: Staphylococcus aureus; test: Bactericidal activity against Staphylococcus aureus ATCC 6538 at 10 ppm concentration; - = Negative; assay type: functional, organism-based; in short: as §1
[4] = test system: Bacillus cereus; test: Activity at 10 ppm against Bacillus cereus NRRL 3711; x=Effective; assay type: functional, organism-based
In short: (§2)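 Gram-positive panel on nutrient agar containing compound at 10, 1.0 and 0.1 ppm, duplicate plates. Six 15-µL drops per species, each holding 10⁷ vegetative cells (10⁶ for L. plantarum). Hexachlorophene and no-compound plates were run alongside. Plates were incubated 5 days at 30 °C and scored for growth. MIC was taken as the lowest level with no colonies on either plate.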

[5] = test system: Staphylococcus aureus; test: Activity at 10 ppm against Staphylococcus aureus ATCC 6538; x=Effective; assay type: functional, organism-based
[6] = test system: Lactiplantibacillus plantarum; test: Activity at 10 ppm against Lactobacillus plantarum; x=Effective; assay type: functional, organism-based; in short: as §2
[7] = test system: Enterococcus faecalis; test: Activity at 10 ppm against Streptococcus faecalis; x=Effective; assay type: functional, organism-based; in short: as §2

MIC [1] [µg/mL]	SMILES	further results
1000 (≈ 2690 µM)	O=S(=O)(Nc1ccc(Cl)c(Cl)c1)c1cc(Cl)ccc1Cl	
10 (≈ 30.6 µM)	O=C(Nc1cc([N+](=O)[O-])ccc1O)c1ccc(Cl)c(Cl)c1	
> 1000	C=C(CCCCCCCCCC)C(=O)Nc1cc(Cl)cc(Cl)c1	
100 (≈ 304 µM)	O=C(O)CCCCCCC(=O)Nc1ccc(Cl)c([N+](=O)[O-])c1	
10 (≈ 30.3 µM)	CCc1ccc(S(=O)(=O)Nc2ccc(Cl)c(Cl)c2)cc1	
> 1000	CCCc1ccc(C(=O)Nc2cc(Cl)ccc2O)cc1	
10 (≈ 33.7 µM)	C=C(CCCCC)C(=O)Nc1ccc(Cl)c([N+](=O)[O-])c1	
10 (≈ 36.7 µM)	C=C(CCCC)C(=O)Nc1ccc(Cl)c(Cl)c1	
1000 (≈ 3450 µM)	O=C(O)CCCCC(=O)Nc1ccc(Cl)c(Cl)c1	
10 (≈ 34 µM)	CCCCCCCCC(=O)Nc1cc([N+](=O)[O-])ccc1O	
10 (≈ 32.4 µM)	CCC(C(=O)Nc1ccc(Cl)c(Cl)c1)c1ccccc1 (stereo unspecified)	
10 (≈ 35.1 µM)	CCCCCCC(=O)Nc1ccc(Cl)c([N+](=O)[O-])c1	
10 (≈ 33.3 µM)	CCCc1ccc(C(=O)Nc2cc([N+](=O)[O-])ccc2O)cc1	
10 (≈ 29.4 µM)	CCCCc1ccc(S(=O)(=O)Nc2cc(Cl)ccc2O)cc1	
1000 (≈ 2970 µM)	CCCCCCCCCCCC(=O)Nc1cc([N+](=O)[O-])ccc1O	
1 (≈ 2.69 µM)	O=S(=O)(Nc1ccc(Cl)c(Cl)c1)c1ccc(Cl)c(Cl)c1	Activity [2]: Negative; Activity [3]: Negative; Activity [4]: Concentration effective; Activity [5]: Concentration effective; Activity [6]: Concentration effective; Activity [7]: Concentration effective
10 (≈ 39.6 µM)	CCCCCC(=O)Nc1cc([N+](=O)[O-])ccc1O	
10 (≈ 27.9 µM)	CCC(C)c1ccc(S(=O)(=O)Nc2ccc(Cl)c(Cl)c2)cc1 (stereo unspecified)	
1 (≈ 3.31 µM)	CCCCCCCCC(=O)Nc1ccc(Cl)c(Cl)c1	
10 (≈ 36.7 µM)	C=C(CCCC)C(=O)Nc1cc(Cl)cc(Cl)c1	
1 (≈ 3.23 µM)	C=C(CCCCCCCC)C(=O)Nc1cc(Cl)ccc1O	
1000 (≈ 3290 µM)	CCCCc1ccc(C(=O)Nc2cc(Cl)ccc2O)cc1	
1 (≈ 2.89 µM)	COC(=O)CCCCCCCC(=O)Nc1ccc(Cl)c(Cl)c1	
> 1000	O=C(O)CCCCCCCCC(=O)Nc1ccc(Cl)c([N+](=O)[O-])c1	
> 1000	CCCc1ccc(S(=O)(=O)N(C)c2ccc(Cl)c(Cl)c2)cc1	
10 (≈ 30.6 µM)	CCCCCCCCCC(=O)Nc1ccc(Cl)c([N+](=O)[O-])c1	

MIC [1] [µg/mL]	SMILES	further results
1 (≈ 3.05 µM)	C=C(CCCCCCCC)C(=O)Nc1ccc(Cl)c(Cl)c1	
1 (≈ 3.07 µM)	CCCc1ccc(S(=O)(=O)Nc2cc(Cl)ccc2O)cc1	Activity [2]: Negative; Activity [3]: Negative; Activity [4]: Concentration effective; Activity [5]: Concentration effective; Activity [6]: Concentration effective; Activity [7]: Concentration effective
100 (≈ 292 µM)	O=C(O)CCCCCCCC(=O)Nc1ccc(Cl)c([N+](=O)[O-])c1	
100 (≈ 314 µM)	O=C(O)CCCCCCC(=O)Nc1ccc(Cl)c(Cl)c1	
> 1000	CCc1ccc(C(=O)Nc2ccc(Cl)c(Cl)c2)cc1	
10 (≈ 36.5 µM)	CCCCCCC(=O)Nc1ccc(Cl)c(Cl)c1	
10 (≈ 27.9 µM)	CCCCc1ccc(S(=O)(=O)Nc2ccc(Cl)c(Cl)c2)cc1	
1 (≈ 2.62 µM)	O=[N+]([O-])c1cc(NS(=O)(=O)c2ccc(Cl)c(Cl)c2)ccc1Cl	Activity [2]: Negative; Activity [3]: Negative; Activity [6]: Concentration effective; Activity [7]: Concentration effective
> 1000	CCCc1ccc(C(=O)Nc2ccc(Cl)c(Cl)c2)cc1	
10 (≈ 30.7 µM)	CC(C)c1ccc(S(=O)(=O)Nc2cc(Cl)ccc2O)cc1	
1 (≈ 3.07 µM)	CCCCCCCCCCCC(=O)Nc1cc(Cl)ccc1O	
10 (≈ 36.9 µM)	CCCCCC(=O)Nc1ccc(Cl)c([N+](=O)[O-])c1	
10 (≈ 37.1 µM)	CCCCCCCC(=O)Nc1cc(Cl)ccc1O	
1 (≈ 3.22 µM)	C=C(CCCCCC)C(=O)Nc1ccc(Cl)c([N+](=O)[O-])c1	
10 (≈ 38.4 µM)	CCCCCC(=O)Nc1ccc(Cl)c(Cl)c1	
1 (≈ 3.55 µM)	C=C(CCCCCC)C(=O)Nc1cc(Cl)ccc1O	
> 1000	CCCCCCc1ccc(C(=O)Nc2ccc(Cl)c(Cl)c2)cc1	
10 (≈ 34.9 µM)	C=C(CCCCC)C(=O)Nc1ccc(Cl)c(Cl)c1	
100 (≈ 373 µM)	C=C(CCCCC)C(=O)Nc1cc(Cl)ccc1O	
10 (≈ 28.4 µM)	O=S(=O)(Nc1cc(Cl)ccc1O)c1ccc(Cl)c(Cl)c1	
10 (≈ 28.5 µM)	CCCCc1ccc(S(=O)(=O)Nc2cc([N+](=O)[O-])ccc2O)cc1	Activity [2]: Negative; Activity [3]: Negative; Activity [4]: Concentration effective; Activity [5]: Concentration effective; Activity [6]: Concentration effective
> 1000	O=C(Nc1cc(Cl)ccc1O)c1ccc(Cl)c(Cl)c1	
1000 (≈ 3570 µM)	Cc1ccc(C(=O)Nc2ccc(Cl)c(Cl)c2)cc1	
1 (≈ 3.01 µM)	O=C(O)CCCCCCCC(=O)Nc1ccc(Cl)c(Cl)c1	
1 (≈ 3.33 µM)	C=C(CCCCCC)C(=O)Nc1ccc(Cl)c(Cl)c1	
1000 (≈ 2800 µM)	COC(=O)CCCCCCCC(=O)Nc1ccc(Cl)c([N+](=O)[O-])c1	

MIC [1] [µg/mL]	SMILES	further results
1000 (≈ 3100 µM)	CCCCc1ccc(C(=O)Nc2ccc(Cl)c(Cl)c2)cc1	
1 (≈ 3.65 µM)	CCCCCCC(=O)Nc1cc(Cl)cc(Cl)c1	Activity [2]: Negative; Activity [3]: Negative; Activity [5]: Concentration effective; Activity [6]: Concentration effective
10 (≈ 34.5 µM)	CCC(C(=O)Nc1cc(Cl)ccc1O)c1ccccc1 (stereo unspecified)	
10 (≈ 31.6 µM)	Cc1ccc(S(=O)(=O)Nc2ccc(Cl)c(Cl)c2)cc1	
1 (≈ 3.4 µM)	O=C(CCc1ccccc1)Nc1ccc(Cl)c(Cl)c1	
1 (≈ 2.97 µM)	CCCc1ccc(S(=O)(=O)Nc2cc([N+](=O)[O-])ccc2O)cc1	
10 (≈ 30.5 µM)	C=C(CCCCCCCC)C(=O)Nc1cc(Cl)cc(Cl)c1	
1 (≈ 3.36 µM)	CCCCCCCCCC(=O)Nc1cc(Cl)ccc1O	
> 1000	CCCCCCCCCCCC(=O)Nc1ccc(Cl)c([N+](=O)[O-])c1	
1 (≈ 3.33 µM)	C=C(CCCCCC)C(=O)Nc1cc(Cl)cc(Cl)c1	Activity [2]: Negative; Activity [3]: Negative; Activity [5]: Concentration effective; Activity [6]: Concentration effective
100 (≈ 363 µM)	O=C(CCc1ccccc1)Nc1cc(Cl)ccc1O	
> 1000	O=C(O)CCC(=O)Nc1c(Cl)cccc1Cl	
10 (≈ 35.9 µM)	C=C(CCCCC)C(=O)Nc1cc([N+](=O)[O-])ccc1O	
10 (≈ 29 µM)	CC(C)c1ccc(S(=O)(=O)Nc2ccc(Cl)c(Cl)c2)cc1	
10 (≈ 29 µM)	CCCCCCCCCCCC(=O)Nc1cc(Cl)cc(Cl)c1	
> 1000	COC(=O)CCCCCCCCC(=O)Nc1ccc(Cl)c(Cl)c1	
1000 (≈ 3620 µM)	COC(=O)CCC(=O)Nc1c(Cl)cccc1Cl	
1 (≈ 3.18 µM)	C=C(CCCCCCC)C(=O)Nc1ccc(Cl)c(Cl)c1	
100 (≈ 318 µM)	COC(=O)CCCCC(=O)Nc1ccc(Cl)c([N+](=O)[O-])c1	
10 (≈ 39.1 µM)	CCCCCCC(=O)Nc1cc(Cl)ccc1O	
1000 (≈ 3620 µM)	COC(=O)CCC(=O)Nc1ccc(Cl)c(Cl)c1	
100 (≈ 333 µM)	O=C(O)CCCCC(=O)Nc1ccc(Cl)c([N+](=O)[O-])c1	
1 (≈ 3.18 µM)	CCCCc1ccc(C(=O)Nc2cc([N+](=O)[O-])ccc2O)cc1	
10 (≈ 41.4 µM)	CCCCCC(=O)Nc1cc(Cl)ccc1O	
100 (≈ 394 µM)	C=C(CCCC)C(=O)Nc1cc(Cl)ccc1O	
10 (≈ 31.6 µM)	CCCCCCCCCC(=O)Nc1cc(Cl)cc(Cl)c1	

MIC [1] [µg/mL]	SMILES	further results
> 1000	O=C(Cc1ccccc1)Nc1ccc(Cl)c(Cl)c1	
10 (≈ 37.6 µM)	CCCCCCC(=O)Nc1cc([N+](=O)[O-])ccc1O	
1 (≈ 3.38 µM)	C=C(CCCCCCC)C(=O)Nc1cc(Cl)ccc1O	
100 (≈ 382 µM)	O=C(Cc1ccccc1)Nc1cc(Cl)ccc1O	
> 1000	O=C(Nc1ccc(Cl)c(Cl)c1)c1ccc(Cl)c(Cl)c1	
1000 (≈ 3010 µM)	COC(=O)CCCCCCC(=O)Nc1ccc(Cl)c(Cl)c1	
1 (≈ 3.31 µM)	CCCCCCCCC(=O)Nc1cc(Cl)cc(Cl)c1	
1 (≈ 2.96 µM)	C=C(CCCCCCCCCC)C(=O)Nc1cc(Cl)ccc1O	
10 (≈ 28.2 µM)	CCCc1ccc(S(=O)(=O)Nc2ccc(Cl)c([N+](=O)[O-])c2)cc1	
1000 (≈ 2920 µM)	COC(=O)CCCCCCC(=O)Nc1ccc(Cl)c([N+](=O)[O-])c1	
> 1000	CCCc1ccc(S(=O)(=O)N(Cc2ccc(Cl)cc2)c2ccc(Cl)c(Cl)c2)cc1	
1000 (≈ 3290 µM)	COC(=O)CCCCC(=O)Nc1ccc(Cl)c(Cl)c1	
1 (≈ 2.95 µM)	C=C(CCCCCCCC)C(=O)Nc1ccc(Cl)c([N+](=O)[O-])c1	
10 (≈ 32.4 µM)	CC(CC(=O)Nc1ccc(Cl)c(Cl)c1)c1ccccc1 (stereo unspecified)	
10 (≈ 38.4 µM)	CCCCCC(=O)Nc1cc(Cl)cc(Cl)c1	
> 1000	C=C(CCCCCCCCCC)C(=O)Nc1ccc(Cl)c(Cl)c1	
> 1000	COC(=O)CCCCCCCCC(=O)Nc1ccc(Cl)c([N+](=O)[O-])c1	
100 (≈ 290 µM)	CCCCCCCCCCCC(=O)Nc1ccc(Cl)c(Cl)c1	
1 (≈ 3.08 µM)	C=C(CCCCCCC)C(=O)Nc1ccc(Cl)c([N+](=O)[O-])c1	
1000 (≈ 3820 µM)	O=C(O)CCC(=O)Nc1ccc(Cl)c(Cl)c1	
10 (≈ 27.5 µM)	O=[N+]([O-])c1ccc(O)c(NS(=O)(=O)c2ccc(Cl)c(Cl)c2)c1	
> 1000	O=C(O)CCCCCCCCC(=O)Nc1ccc(Cl)c(Cl)c1	
10 (≈ 31.6 µM)	CCCCCCCCCC(=O)Nc1ccc(Cl)c(Cl)c1	
10 (≈ 31.8 µM)	C=C(CCCCCCC)C(=O)Nc1cc(Cl)cc(Cl)c1	
